Results on 9 compounds are retold here after ChEMBL document CHEMBL1949632, “Discovery of potent and liver-selective stearoyl-CoA desaturase (SCD) inhibitors in an acyclic linker series” (Bioorg Med Chem Lett, 2012).

Data set [1] addresses T1, Acyl-CoA desaturase 1 (Rattus norvegicus, UniProt P07308).
T1 sequence (P07308 whole entry): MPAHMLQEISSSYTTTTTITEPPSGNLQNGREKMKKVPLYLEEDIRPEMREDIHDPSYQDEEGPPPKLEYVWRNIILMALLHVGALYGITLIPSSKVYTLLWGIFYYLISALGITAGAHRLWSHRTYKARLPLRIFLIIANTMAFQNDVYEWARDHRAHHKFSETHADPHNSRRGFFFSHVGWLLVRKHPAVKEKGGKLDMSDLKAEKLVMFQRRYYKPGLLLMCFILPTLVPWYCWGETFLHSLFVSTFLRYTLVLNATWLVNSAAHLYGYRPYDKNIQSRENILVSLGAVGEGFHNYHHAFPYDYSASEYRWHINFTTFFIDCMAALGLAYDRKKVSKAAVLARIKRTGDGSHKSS
The data set is described as follows: Inhibition of rat liver microsome SCD1. Put shortly:
(§1)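 IC50s are the average of at least two independent titrations.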

Data set [2] addresses T2, Stearoyl-CoA desaturase (Homo sapiens, UniProt O00767).
T2 sequence (O00767 whole entry): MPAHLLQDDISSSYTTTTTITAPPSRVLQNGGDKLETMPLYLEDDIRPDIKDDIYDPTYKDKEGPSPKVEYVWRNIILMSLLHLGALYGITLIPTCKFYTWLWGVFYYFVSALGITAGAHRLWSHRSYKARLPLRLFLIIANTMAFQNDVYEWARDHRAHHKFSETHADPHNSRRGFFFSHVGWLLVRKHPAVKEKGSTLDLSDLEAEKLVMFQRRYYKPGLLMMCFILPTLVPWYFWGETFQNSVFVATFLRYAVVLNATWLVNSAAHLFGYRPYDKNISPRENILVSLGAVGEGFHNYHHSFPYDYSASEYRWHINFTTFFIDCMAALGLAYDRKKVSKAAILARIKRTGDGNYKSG
The data set can be described thus: Inhibition of SCD1 in OATP-deficient human HepG2 cells by whole cell assay. The class given is cell-based.

Data set [3] is described as follows: Drug uptake in mouse liver at 10 mg/kg, po after 6 hrs. The settings on record: read-out: Drug uptake. More on the design: dose 10 mg/kg, route oral. The class given is ADME, organism-based. Put shortly:
(§2)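 Tissue distribution study. Mice (n = 2) given 10 mg/kg orally; liver, plasma, shaved skin and Harderian gland concentrations measured 6 h post dose.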

The test system of data set [4] is Mus musculus. The data set can be described thus: Inhibition of SCD1 in mouse liver assessed as reduction in conversion of [14C]stearic acid to [14C]oleic acid at 2 mg/kg, po measured after 3 hrs. Format: functional. Summed up:
(§3)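 Mouse liver pharmacodynamic model. Mice (n = 5) on high-carbohydrate diet, dosed orally; [1-14C]-stearic acid tracer given intravenously. Liver lipid 14C-oleic/14C-stearic ratio (SCD activity index) and liver drug concentration determined 3 h post dose. % inhibition is relative to vehicle-treated animals.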

Data set [5] in a line: Drug uptake in mouse liver at 2 mg/kg, po measured after 3 hrs. Format: ADME, organism-based. Further details: dose 2 mg/kg, route oral. The conditions noted are these: read-out: Drug uptake. Put shortly:
as §3

The nature of data set [6]: Drug uptake in mouse plasma at 10 mg/kg, po after 6 hrs. Format: ADME, organism-based. Further details: dose 10 mg/kg, route oral. Put shortly: as §2
Data set [7] can be described thus: Drug uptake in mouse shaved skin at 10 mg/kg, po after 6 hrs. The class given is ADME, organism-based, Zone of skin. Further details: dose 10 mg/kg, route oral. The conditions noted are these: read-out: Drug uptake. Put shortly:
as §2

Data set [8] can be described thus: Drug uptake in mouse harderian glands at 10 mg/kg, po after 6 hrs. Format: ADME, organism-based, Harderian gland. More on the design: dose 10 mg/kg, route oral. The settings on record: read-out: Drug uptake. Put shortly:
as §2

In data set [9] the test system is Mus musculus. The data set can be described thus: Inhibition of SCD1 in mouse liver assessed as reduction in conversion of [14C]stearic acid to [14C]oleic acid after at 0.4 mg/kg, po after 3 hrs. Format: functional. Put shortly: as §3
Data set [10] in a line: Drug uptake in mouse liver at 0.4 mg/kg, po after 3 hrs. The class given is ADME, organism-based. More on the design: dose 0.4 mg/kg, route oral. The conditions noted are these: read-out: Drug uptake. Put shortly: as §3
The target in data set [11] is T1, Acyl-CoA desaturase 1. The data set can be described thus: Inhibition of SCD1 in rat hepatocytes expressing OATP. Format: cell-based, Hepatocyte. Summed up:
as §1

Data set [12] in a line: Oral bioavailability in C57BL/6 mouse at 10 mg/kg. The class given is ADME, organism-based, C57BL6. The conditions noted are these: in vivo. Summed up:
(§4)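 C57BL6 mice dosed orally at 10 mg/kg in 0.5% methocel; plasma PK followed over 0–6 h, giving oral bioavailability (F) and AUC0–6h.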

Data set [13] in a line: AUC (0 to 6 hrs) in C57BL/6 mouse at 10 mg/kg, po. Further details: time < 6 hr, dose 10 mg/kg, route oral. The class given is ADME, organism-based, C57BL6. The conditions noted are these: plasma. Put shortly: as §4
Data set [14] in a line: Stability in rat hepatocytes assessed as compound remaining after 2 hrs. The conditions noted are these: read-out: Stability. Format: ADME, cell-based, Hepatocyte. Put shortly:
(§5)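 Fresh mouse or rat hepatocytes, 2 million cells/mL in Krebs-Henseleit buffer, incubated at 37 °C for 2 h under 95% O2/5% CO2. Parent compound remaining measured.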

For data set [15], the system named is Mus musculus. The data set can be described thus: Inhibition of SCD1 in mouse liver assessed as reduction in conversion of [14C]stearic acid to [14C]oleic acid after at 10 mg/kg, po after 3 hrs. Format: functional. Put shortly:
as §3

Data set [16] in a line: Drug uptake in mouse liver at 10 mg/kg, po after 3 hrs. Format: ADME, organism-based. Further details: dose 10 mg/kg, route oral. The conditions noted are these: read-out: Drug uptake. Put shortly: as §3
For data set [17], the target named is T2, Stearoyl-CoA desaturase. The data set is described as follows: Inhibition of human SCD1.
The target of data set [18] is Acyl-CoA (8-3)-desaturase (Homo sapiens, UniProt O60427). The data set is described as follows: Inhibition of delta-5 desaturase expressed in HepG2 cells. The class given is cell-based.
The target in data set [19] is T3, Acyl-CoA 6-desaturase (Homo sapiens, UniProt O95864).
T3 sequence (O95864 whole entry): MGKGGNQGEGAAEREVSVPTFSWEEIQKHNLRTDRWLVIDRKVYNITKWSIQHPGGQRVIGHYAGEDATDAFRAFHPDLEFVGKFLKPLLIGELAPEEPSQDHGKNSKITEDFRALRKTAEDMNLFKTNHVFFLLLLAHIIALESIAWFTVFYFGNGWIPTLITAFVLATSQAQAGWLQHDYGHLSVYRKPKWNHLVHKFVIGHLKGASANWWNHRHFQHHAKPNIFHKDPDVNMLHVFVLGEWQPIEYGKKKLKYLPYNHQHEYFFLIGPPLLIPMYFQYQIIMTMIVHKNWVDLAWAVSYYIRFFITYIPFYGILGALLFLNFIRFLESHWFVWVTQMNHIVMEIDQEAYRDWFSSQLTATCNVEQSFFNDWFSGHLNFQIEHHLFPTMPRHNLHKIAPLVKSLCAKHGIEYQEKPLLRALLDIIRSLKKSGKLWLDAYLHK
The data set can be described thus: Inhibition of delta-6 desaturase expressed in HepG2 cells. Format: cell-based.

Data set [20] concerns Mus musculus. The data set is described as follows: Inhibition of SCD1 in mouse liver assessed as reduction in conversion of [14C]stearic acid to [14C]oleic acid at 60 mg/kg, po measured after 3 hrs. Format: functional. Summed up:
as §3

A short description of data set [21]: Drug uptake in mouse liver at 60 mg/kg, po measured after 3 hrs. The class given is ADME, organism-based. Further details: dose 60 mg/kg, route oral. The conditions noted are these: read-out: Drug uptake. Summed up:
as §3

Data set [22] can be described thus: Stability in mouse hepatocytes assessed as compound remaining after 2 hrs. Format: ADME, cell-based, Hepatocyte. The settings on record: read-out: Stability. Put shortly:
as §5

Data set [23] has as its target Acyl-CoA desaturase 1 (Mus musculus) (UniProt P13516). The data set is described as follows: Inhibition of SCD1 in mouse SCD1 enzyme assay.

Acyl-CoA (8-3)-desaturase, sequence (O60427 whole entry): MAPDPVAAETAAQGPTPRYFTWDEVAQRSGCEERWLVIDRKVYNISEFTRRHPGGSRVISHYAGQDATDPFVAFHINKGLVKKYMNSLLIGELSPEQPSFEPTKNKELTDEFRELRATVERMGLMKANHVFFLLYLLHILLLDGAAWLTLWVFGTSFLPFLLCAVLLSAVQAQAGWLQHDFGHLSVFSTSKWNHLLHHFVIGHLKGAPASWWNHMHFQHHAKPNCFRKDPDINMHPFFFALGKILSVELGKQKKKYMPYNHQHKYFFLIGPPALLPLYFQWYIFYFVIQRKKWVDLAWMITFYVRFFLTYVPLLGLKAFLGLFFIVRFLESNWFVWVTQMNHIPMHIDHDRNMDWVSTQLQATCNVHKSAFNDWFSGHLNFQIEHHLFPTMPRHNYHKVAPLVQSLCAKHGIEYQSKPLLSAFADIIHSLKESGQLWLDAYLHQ

A word on the IC50: it is the midpoint of a concentration-inhibition curve. High values mean a need for much substance, low ones inhibition by little substance. For `O=C(O)Cn1nnc(-c2nnc(OCCCOc3cc(F)ccc3Br)s2)n1`, the 50% inhibitory concentration (IC50) was 0.026 µM in data set [1] and over 60 µM in data set [2].
Usually inhibition in vivo stands for the percentage by which the read-out fell short of the control. Take `O=C(O)Cn1nnc(-c2cc(N3CCC(Oc4cc(F)ccc4Br)CC3)no2)n1` [MK-8245]: the concentration at 6 h is 2700 nM in data set [3], 30 nM in data set [6], 70 nM in data set [7] and 130 nM in [8]. In addition, the inhibition in vivo at 2 mg/kg in [4] turned out to be 89%. Further, the concentration at 3 h was 4900 nM in [5] and 1600 nM in data set [10]. The inhibition in vivo at 0.4 mg/kg in data set [9] stood at 49%.
On to `O=C(O)Cn1nnc(-c2cc(OCCCCOc3cc(F)ccc3Br)no2)n1`, for which the IC50 was 0.248 µM in [1] and over 40 µM in [2].
Broadly, the bioavailability is the share of a dose that reaches the circulation, judged against a reference dose that is usually intravenous. A higher bioavailability goes with much systemic uptake. In general, AUC(0-t) refers to exposure summed from dosing to a finite time, without extrapolation to infinity. A higher AUC(0-t) goes with more exposure. Consider `O=C(O)Cn1nnc(-c2cnc(OCCCOc3cc(F)ccc3Br)s2)n1`, for which the IC50 in [1] was 0.005 µM; in data set [2], 3.87 µM; in [11], 0.176 µM. Besides, the concentration at 6 h in data set [3] came to 8070 nM; in data set [6] it was 1080 nM; in [7] it was 240 nM; in data set [8], 590 nM. Moreover, in data set [12], the bioavailability turned out to be 32%. Besides, in data set [13], the AUC(0-t) at 6 h turned out to be 11.4 µM·h. Moreover, in data set [4], the inhibition in vivo at 2 mg/kg was 49%. Besides, the concentration at 3 h in [5] is 7600 nM; in data set [16], 28600 nM. For the same compound, the remaining at 2 h in data set [14] turned out to be 94%. Moreover, the inhibition in vivo at 10 mg/kg in [15] was determined as 79%.
Take `Cc1nc(OCCCOc2cc(F)ccc2Br)sc1-c1nnn(CC(=O)O)n1`: the IC50 in data set [1] was 0.022 µM; in data set [2], 20.5 µM; in [11] it was 0.945 µM.
For `O=C(O)Cn1nnc(-c2cnc(OCCCOc3cc(OC(F)(F)F)ccc3Br)s2)n1`, the IC50 in data set [1] was determined as 0.002 µM; in [2] it was 0.969 µM; in data set [11], 0.091 µM. In addition, the concentration at 6 h in data set [3] was determined as 13700 nM; in [6], 770 nM; in data set [7], 300 nM; in data set [8] it was 1850 nM. Also, the inhibition in vivo at 2 mg/kg in [4] came to 81%. For the same compound, the concentration at 3 h amounted to 4200 nM in data set [5] and 18300 nM in data set [16]. In addition, the inhibition in vivo at 10 mg/kg in data set [15] was found to be 91%.
Take `O=C(O)Cn1nnc(-c2cc(OCCCOc3cc(F)ccc3Br)no2)n1`: the half-maximal inhibitory concentration (IC50) in data set [1] was 0.013 µM; in [2], 7.74 µM; in [11], 0.213 µM; in data set [17] it was 0.041 µM; in [18], over 20 µM; in data set [19], over 20 µM. The compound further yielded an IC50 in data set [23] of 0.01 µM. The concentration at 6 h in data set [3] was determined as 230 nM. The bioavailability in [12] is 10%. In addition, in [13], the area under the curve AUC(0-t) at 6 h came to 1 µM·h. Also, the inhibition in vivo at 60 mg/kg in data set [20] was found to be 85%. The concentration at 3 h in data set [21] came out at 7800 nM. Further, the remaining at 2 h in data set [22] stood at 75%; in data set [14], 55%.
In the case of `O=C(O)Cn1nnc(-c2cc(OCCOc3cc(F)ccc3Br)no2)n1`, the values for the IC50 in data set [1] and in [2] were 0.226 µM and over 40 µM, respectively.
With `O=C(O)Cn1nnc(-c2cc(OCCOCc3cc(F)ccc3Br)no2)n1`, the IC50 in [1] is 0.305 µM; in [2] it was over 100 µM.
